Reference: publication PMC9508631 (Saudi Pharmaceutical Journal : SPJ, 2022)

How the values were obtained:
PDE5 = details: ref Bischoff, 2004; cited from earlier work
[1] = Stability of TAD in rat plasma under storage and processing conditions; assay type: in vitro ADME; details: for Processed sample stability, RE% / Processed sample stability, calculated conc. (Mean ± SD): autosampler, room temperature 24 h; for Freeze–thaw stability, RE% / Freeze–thaw stability, calculated conc. (Mean ± SD): three freeze–thaw cycles; for Long term stability, RE% / Long term stability, calculated conc. (Mean ± SD): −30 °C for 30 days
How it was run: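 Test compound spiked into blank rat plasma as QC samples at 0.5, 10 and 100 ng mL−1. Conditions: bench-top thaw at room temperature for 6 h (triplicates); −30 °C for 30 days; three freeze–thaw cycles (24 h at −30 °C, ambient thaw); processed samples held in the autosampler at room temperature for 24 h. Quantified by FPSE-UPLC-ESI-MS/MS, with peak areas compared against freshly prepared QCs; acceptance RE <15%.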

[2] = actual conc. 0.5 ng mL^-1, room temperature 6 h

| SMILES | Selectivity for PDE5 (PDE5) | Processed sample stability, RE% ([1]; actual conc. 0.5 ng mL^-1) | Processed sample stability, calculated conc. (Mean ± SD) ([1]; actual conc. 0.5 ng mL^-1) | Benchtop stability, RE% [1, 2] | Benchtop stability, calculated conc. (Mean ± SD) [1, 2] | Freeze–thaw stability, RE% ([1]; actual conc. 0.5 ng mL^-1) | Freeze–thaw stability, calculated conc. (Mean ± SD) ([1]; actual conc. 0.5 ng mL^-1) | Long term stability, RE% ([1]; actual conc. 0.5 ng mL^-1) | Long term stability, calculated conc. (Mean ± SD) ([1]; actual conc. 0.5 ng mL^-1) | Processed sample stability, RE% ([1]; actual conc. 10 ng mL^-1) | Processed sample stability, calculated conc. (Mean ± SD) ([1]; actual conc. 10 ng mL^-1) | Benchtop stability, calculated conc. (Mean ± SD) ([1]; actual conc. 10 ng mL^-1, room temperature 6 h) | Freeze–thaw stability, calculated conc. (Mean ± SD) ([1]; actual conc. 10 ng mL^-1) | Long term stability, RE% ([1]; actual conc. 10 ng mL^-1) | Long term stability, calculated conc. (Mean ± SD) ([1]; actual conc. 10 ng mL^-1) | Processed sample stability, calculated conc. (Mean ± SD) ([1]; actual conc. 100 ng mL^-1) | Benchtop stability, calculated conc. (Mean ± SD) ([1]; actual conc. 100 ng mL^-1, room temperature 6 h) | Freeze–thaw stability, RE% ([1]; actual conc. 100 ng mL^-1) | Freeze–thaw stability, calculated conc. (Mean ± SD) ([1]; actual conc. 100 ng mL^-1) | Stability in rat plasma under the storage and processing situations ([1]; all four stability tests, RE% and RSD% within 15%) |
| --- | --- | --- | --- | --- | --- | --- | --- | --- | --- | --- | --- | --- | --- | --- | --- | --- | --- | --- | --- | --- |
| CCCc1nn(C)c2c(=O)[nH]c(-c3cc(S(=O)(=O)N4CCN(C)CC4)ccc3OCC)nc12 [SLD, sildenafil] | 41 times |  |  |  |  |  |  |  |  |  |  |  |  |  |  |  |  |  |  |  |
| CN1CC(=O)N2[C@H](c3ccc4c(c3)OCO4)c3[nH]c4ccccc4c3C[C@@H]2C1=O [TAD, Tadalafil] | 1000 times | −2.0% | 0.490 ± 0.011 ng/mL | −1.60% | 0.492 ± 0.012 ng/mL | −3.8% | 0.481 ± 0.022 ng/mL | −2.60% | 0.487 ± 0.018 ng/mL | 0.50% | 10.05 ± 0.195 ng/mL | 9.98 ± 0.251 ng/mL | 9.85 ± 0.263 ng/mL | 1.10% | 10.11 ± 0.219 ng/mL | 99.48 ± 1.824 ng/mL | 99.90 ± 1.850 ng/mL | 0.22% | 100.22 ± 2.054 ng/mL | stable |
